Experimental data: paper PMC8366898 (European journal of medicinal chemistry, 2018)
≈ marks a conversion by molar mass, not a printed value. Entries after “also recorded” stand apart in the source; their conditions may differ. Where two headings read alike, the source gives them in different places.

Key:
S. aureus [1] = experiment: MIC, whole cell growth inhibition dose response; assay type: cell-based, Staphylococcus aureus; settings: for MIC: Staphylococcus aureus, MRSA
[2] = SPR binding of peptides on immobilized liposomes; settings: POPC lipid systems, 100 μM peptide
five bacterial pathogens = experiment: Bacterial growth inhibition at single concentration, whole panel; assay type: cell-based; settings: 32 μg/mL, in words
A. baumannii [3] = experiment: Bacterial growth inhibition at single concentration; assay type: cell-based, Acinetobacter baumannii; settings: 32 μg/mL (15–17 μM), OD600, 18 h
S. aureus [4] = experiment: as above; assay type: cell-based, Staphylococcus aureus; settings: 32 μg/mL (15–17 μM), OD600, 18 h; in words
Liposome leakage = settings: 20 μM peptide, CF dequenching
Procedure, shortened: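 Vesicles: 5 mg DOPC in chloroform, dried under N2, then freeze-dried 2 h to remove residual solvent. The lipid was redissolved in diethyl ether and hydrated in 10 mM HEPES, 100 mM KCl, pH 7.4, containing 50 mM carboxyfluorescein (quenching level). Peptide at 20 μM was mixed with vesicles for 3 min equilibration. Release was followed as the fluorescence dequenching rate.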

E. coli = experiment: MIC, whole cell growth inhibition dose response; assay type: cell-based, Escherichia coli; settings: n=2
K. pneumoniae = experiment: MIC, whole cell growth inhibition dose response; assay type: cell-based, Klebsiella pneumoniae; settings: n=2
A. baumannii [5] = experiment: MIC, whole cell growth inhibition dose response; assay type: cell-based, Acinetobacter baumannii; settings: polystyrene 96-well plate, n=2
[6] = non-binding surface 96-well plate

CN[C@H](CC(C)C)C(=O)N[C@H]1C(=O)N[C@@H](CC(N)=O)C(=O)N[C@H]2C(=O)N[C@H]3C(=O)N[C@H](C(=O)N[C@H](C(=O)O)c4cc(O)cc(O)c4-c4cc3ccc4O)[C@H](O)c3ccc(c(Cl)c3)Oc3cc2cc(c3O[C@@H]2O[C@H](CO)[C@@H](O)[C@H](O)[C@H]2O[C@H]2C[C@](C)(N)[C@H](O)[C@H](C)O2)Oc2ccc(cc2Cl)[C@H]1O [Vancomycin]
MIC (S. aureus [1]; read-out: MIC S. aureus MRSA NBS plate): 2 µg/mL (≈ 1.38 µM)
MIC (S. aureus [1]; read-out: MIC S. aureus MRSA PS plate): 2 µg/mL (≈ 1.38 µM)

Ac-(AzPro-Pro)8-NHCH2CH2OH [Peptide 2]
SPR binding response [2]: showed some binding response
antibacterial activity (growth inhibition) over the bacterial panel (five bacterial pathogens): considerable loss of activity

Boc-(Pro-AzPro)4-H [Peptide 22]
antibacterial activity (growth inhibition) over the bacterial panel (five bacterial pathogens): little inhibition

Boc-(Pro-AzPro)8-Cbz [Peptide 10]
SPR binding response [2]: showed some binding response

Boc-(Pro-AzPro)8-H.HCl [Peptide 17]
A. baumannii growth inhibition (A. baumannii [3]): some activity
S. aureus growth inhibition (S. aureus [4]): some activity

Cbz-(AzPro-Pro)4-OH [Peptide 19]
antibacterial activity (growth inhibition) over the bacterial panel (five bacterial pathogens): little inhibition

Cbz-(AzPro-Pro)4-O^tBu [Peptide 18]
antibacterial activity (growth inhibition) over the bacterial panel (five bacterial pathogens): little inhibition

Cbz-(AzPro-Pro)8-(N-Methyl AzPro) [Peptide 13]
antibacterial activity (growth inhibition) over the bacterial panel (five bacterial pathogens): highest activity

Cbz-(AzPro-Pro)8-NHCH2CH2OH [Peptide 1]
SPR binding response [2]: showed some binding response
DOPC liposome leakage (Liposome leakage): 13%
A. baumannii growth inhibition (A. baumannii [3]): 38%
antibacterial activity (growth inhibition) over the bacterial panel (five bacterial pathogens): highest activity

Cbz-(AzPro-Pro)8-OH [Peptide 14]
antibacterial activity (growth inhibition) over the bacterial panel (five bacterial pathogens): considerable loss of activity; also recorded: largely abolishes all activity

Cbz-(AzPro-Pro)8-O^tBu [Peptide 8]
SPR binding response [2]: showed some binding response
antibacterial activity (growth inhibition) over the bacterial panel (five bacterial pathogens): highest activity

Cbz-(AzPro-Pro)16-O^tBu [Peptide 11]
antibacterial activity (growth inhibition) over the bacterial panel (five bacterial pathogens): considerable loss of activity; also recorded: drastic loss in activity

Colistin
MIC E. coli FDA Control NBS plate (E. coli; [6]): 0.016 µg/mL
MIC E. coli FDA Control PS plate (E. coli; polystyrene 96-well plate): 0.125 µg/mL
MIC K. pneumoniae MDR NBS plate (K. pneumoniae; [6]): 0.06 µg/mL
MIC K. pneumoniae MDR PS plate (K. pneumoniae; polystyrene 96-well plate): 0.25 µg/mL
MIC A. baumannii Type PS plate (A. baumannii [5]): 1 µg/mL
MIC S. aureus MRSA NBS plate (S. aureus [1]; non-binding surface 96-well plate, n=2): >32 µg/mL
MIC S. aureus MRSA PS plate (S. aureus [1]; polystyrene 96-well plate, n=2): >32 µg/mL

Formyl-(AzPro-Pro)6-NHCH2CH2OH [Peptide 6]
antibacterial activity (growth inhibition) over the bacterial panel (five bacterial pathogens): largely abolishes all activity

Formyl-(AzPro-Pro)7-NHCH2CH2OH [Peptide 5]
antibacterial activity (growth inhibition) over the bacterial panel (five bacterial pathogens): largely abolishes all activity

H-(AzPro-Pro)4-O^tBu [Peptide 20]
antibacterial activity (growth inhibition) over the bacterial panel (five bacterial pathogens): largely abolishes all activity

H-(AzPro-Pro)8-NHCH2CH2OH [Peptide 4]
antibacterial activity (growth inhibition) over the bacterial panel (five bacterial pathogens): considerable loss of activity

H-(Pro-AzPro)8-H [Peptide 9]
antibacterial activity (growth inhibition) over the bacterial panel (five bacterial pathogens): highest activity

HCl. H-(Pro-AzPro)8-Cbz [Peptide 16]
A. baumannii growth inhibition (A. baumannii [3]): some activity
S. aureus growth inhibition (S. aureus [4]): some activity

HCl.H-(Pro-AzPro)4-Cbz [Peptide 23]
antibacterial activity (growth inhibition) over the bacterial panel (five bacterial pathogens): little inhibition
